In ChEMBL document CHEMBL4308914, “Discovery of potent, low-absorbable sodium-dependent glucose cotransporter 1 (SGLT1) inhibitor SGL5213 for type 2 diabetes treatment” (Bioorg Med Chem, 2019):
One block for each molecule: values may come before it.

How the values were obtained:
[1] = biological target: T1, Sodium/glucose cotransporter 1 (Homo sapiens, UniProt P13866); experiment: Inhibition of human SGLT1 expressed in CHOK1 cells assessed as reduction in sodium-dependent glucose uptake after 30 mins in presence of [14C]-methyl-alpha -D-glucopyranoside by microbeta counting method; type: cell-based
T1 sequence (P13866 whole entry): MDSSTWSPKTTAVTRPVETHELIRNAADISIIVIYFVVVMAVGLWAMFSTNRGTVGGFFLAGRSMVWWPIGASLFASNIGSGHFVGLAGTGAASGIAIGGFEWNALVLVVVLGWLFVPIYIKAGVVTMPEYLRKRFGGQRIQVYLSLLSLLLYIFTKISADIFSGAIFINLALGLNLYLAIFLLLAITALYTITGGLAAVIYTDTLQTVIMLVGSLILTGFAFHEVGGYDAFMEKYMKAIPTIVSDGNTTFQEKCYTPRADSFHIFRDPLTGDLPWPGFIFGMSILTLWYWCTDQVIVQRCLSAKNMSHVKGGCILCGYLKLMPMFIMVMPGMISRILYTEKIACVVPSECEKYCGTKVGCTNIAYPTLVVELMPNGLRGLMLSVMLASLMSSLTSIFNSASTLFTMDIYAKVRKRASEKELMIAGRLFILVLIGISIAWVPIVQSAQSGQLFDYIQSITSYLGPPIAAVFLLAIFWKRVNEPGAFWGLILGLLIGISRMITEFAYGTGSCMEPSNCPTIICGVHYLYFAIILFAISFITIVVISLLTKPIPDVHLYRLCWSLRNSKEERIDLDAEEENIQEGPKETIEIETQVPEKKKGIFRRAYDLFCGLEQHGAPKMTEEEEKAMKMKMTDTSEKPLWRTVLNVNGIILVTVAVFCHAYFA
Outline: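 CHO-K1 cells stably expressing human SGLT1, preincubated 20 min in Na-free choline buffer (pH 7.4). Uptake buffer (140 mM NaCl, HEPES/Tris pH 7.4) with 0.1 mM methyl-α-D-glucopyranoside plus [14C] tracer and test compound, 30 min at 37 °C. Cells washed, lysed in NaOH, radioactivity counted. Choline-for-Na buffer as background. Six concentrations; IC50 vs untreated control; mean of at least two experiments.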

[2] = biological target: T2, Sodium/glucose cotransporter 2 (Homo sapiens, UniProt P31639); experiment: Inhibition of human SGLT2 expressed in CHOK1 cells assessed as reduction in sodium-dependent glucose uptake after 1 hr in presence of [14C]-methyl-alpha -D-glucopyranoside by microbeta counting method; type: cell-based
T2 sequence (P31639 whole entry): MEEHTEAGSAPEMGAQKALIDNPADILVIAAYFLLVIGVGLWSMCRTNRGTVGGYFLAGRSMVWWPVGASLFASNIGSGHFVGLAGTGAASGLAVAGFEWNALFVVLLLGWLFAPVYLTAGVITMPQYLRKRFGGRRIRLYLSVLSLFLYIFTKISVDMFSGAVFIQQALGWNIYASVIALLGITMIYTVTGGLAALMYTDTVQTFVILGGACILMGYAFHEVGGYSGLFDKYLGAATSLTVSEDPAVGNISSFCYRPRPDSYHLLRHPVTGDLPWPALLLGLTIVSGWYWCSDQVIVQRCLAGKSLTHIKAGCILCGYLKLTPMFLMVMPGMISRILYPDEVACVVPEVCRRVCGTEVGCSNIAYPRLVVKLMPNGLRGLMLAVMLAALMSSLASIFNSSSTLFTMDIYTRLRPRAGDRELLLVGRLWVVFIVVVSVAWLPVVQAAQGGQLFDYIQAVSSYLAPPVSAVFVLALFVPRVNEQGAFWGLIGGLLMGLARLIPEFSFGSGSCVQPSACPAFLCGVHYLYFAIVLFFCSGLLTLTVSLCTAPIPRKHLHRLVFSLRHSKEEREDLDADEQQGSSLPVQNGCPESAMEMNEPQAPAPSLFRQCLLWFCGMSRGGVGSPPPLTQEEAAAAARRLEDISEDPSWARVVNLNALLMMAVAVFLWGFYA
Outline: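 Human SGLT2 stably expressed in CHO-K1 cells; 20 min Na-free choline pretreatment, then Na+ uptake buffer pH 7.4 with 1 mM methyl-α-D-glucopyranoside containing [14C] label plus compound, 1 h at 37 °C. Washed, NaOH lysis, scintillation counting; Na-free buffer for background. IC50 from six concentrations relative to uninhibited uptake; mean of at least two experiments.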

[3] = Permeability of the compound at pH 7.4 by PAMPA assay; type: ADME; conditions: read-out: permeability
Outline: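 PAMPA at pH 7.4: filter coated with GIT-0 lipid; donor compartment holds compound in universal buffer at 25 μM or 5 μM; permeability reported as ×10⁻⁶ cm/s.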

[4] = Volume of distribution at steady sate in Sprague-Dawley rat at 0.4 mg/kg, iv; type: ADME, organism-based; conditions: in vivo, read-out: Vdss
Outline: (§1)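 Fasted male SD rats, single i.v. dose in saline; tail-vein blood sampled over time, plasma analysed by LC-MS/MS. Parameters by non-compartmental analysis; mean of three animals.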

[5] = Drug uptake in Sprague-Dawley rat kidney at 0.3 mg/kg, iv administered as single dose after 72 hrs by LCMS analysis; type: ADME, organism-based; conditions: read-out: Drug uptake
Outline: (§2)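 Fasted male SD rats given single i.v. dose in saline; animals euthanized at 2, 24 and 72 h, kidneys homogenized in purified water and unchanged drug measured by LC-MS/MS (ng/g tissue). Mean ± SD of three animals; 72 h level also expressed relative to 2 h value.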

[6] = Total clearance in Sprague-Dawley rat at 0.4 mg/kg, iv; type: ADME, organism-based; conditions: in vivo; outline: as §1
[7] = Drug uptake in Sprague-Dawley rat kidney at 0.3 mg/kg, iv administered as single dose after 2 hrs by LCMS analysis; type: ADME, organism-based; conditions: read-out: Drug uptake; outline: as §2
[8] = Drug uptake in Sprague-Dawley rat kidney assessed as unchanged drug level at 0.3 mg/kg, iv administered as single dose after 72 hrs by LCMS analysis relative to control; type: ADME, organism-based; conditions: in vivo; outline: as §2
[9] = Oral bioavailability in Sprague-Dawley rat at 30 mg/kg; type: ADME, organism-based; conditions: in vivo
Outline: (§3)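 Fasted male SD rats dosed orally in 0.5% CMC Na; tail-vein plasma sampled over time and analysed by LC-MS/MS. Non-compartmental analysis; bioavailability relative to i.v. dosing in saline; mean of three animals.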

[10] = Drug uptake in Sprague-Dawley rat kidney at 0.3 mg/kg, iv administered as single dose after 24 hrs by LCMS analysis; type: ADME, organism-based; conditions: read-out: Drug uptake; outline: as §2
[11] = Drug excretion in bile duct cannulated Sprague-Dawley rat urine at 0.3 mg/kg, iv administered as single dose after 24 hrs by LCMS analysis; type: ADME, organism-based; conditions: read-out: Drug excretion
Outline: (§4)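 Bile duct-cannulated SD rats given single i.v. dose in saline; urine and bile collected over 24 h. Unchanged drug quantified by LC-MS/MS and expressed as cumulative % of dose; mean ± SD of three animals.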

[12] = Drug excretion in bile duct cannulated Sprague-Dawley rat bile at 0.3 mg/kg, iv administered as single dose after 24 hrs by LCMS analysis; type: ADME, organism-based; conditions: read-out: Drug excretion; outline: as §4
[13] = Cmax in Sprague-Dawley rat at 30 mg/kg, po; type: ADME, organism-based; set-up: dose 30 mg/kg, route oral; conditions: in vivo; outline: as §3
Rattus norvegicus [14] = experiment: Antidiabetic activity in Sprague-Dawley rat assessed as reduction in blood glucose AUC (0 to 2 hrs) at 0.3 mg/kg, po dosed just prior to sucrose loading measured up to 120 mins by sucrose tolerance test relative to control; type: functional; set-up: scale not given: the % may be the effect or the level left
Rattus norvegicus [15] = experiment: Antidiabetic activity in Sprague-Dawley rat assessed as reduction in blood glucose AUC (0 to 2 hrs) at 0.3 to 3 mg/kg, po dosed just prior to sucrose loading measured up to 120 mins by sucrose tolerance test relative to control; type: functional
[16] = Half life in Sprague-Dawley rat at 0.4 mg/kg, iv; type: ADME, organism-based; conditions: in vivo; outline: as §1
[17] = Tmax in Sprague-Dawley rat at 30 mg/kg, po; type: ADME, organism-based; conditions: in vivo; outline: as §3
Rattus norvegicus [18] = experiment: Antidiabetic activity in Sprague-Dawley rat assessed as reduction in blood glucose AUC (0 to 2 hrs) at 1 mg/kg, po dosed just prior to sucrose loading measured up to 120 mins by sucrose tolerance test relative to control; type: functional; set-up: scale not given: the % may be the effect or the level left
Rattus norvegicus [19] = experiment: Antidiabetic activity in Sprague-Dawley rat assessed as reduction in blood glucose AUC (0 to 2 hrs) at 3 mg/kg, po dosed just prior to sucrose loading measured up to 120 mins by sucrose tolerance test relative to control; type: functional; set-up: scale not given: the % may be the effect or the level left
[20] = Gastrointestinal toxicity in Sprague-Dawley rat assessed as induction of diarrhea at 0.3 to 3 mg/kg, po dosed just prior to sucrose loading measured up to 120 mins during sucrose tolerance test relative to control; type: organism-based; conditions: in vivo, 2 h

IC50 [1]: 176 nM
Compound: Cc1cc(C)c([C@@H]2O[C@H](CO)[C@@H](O)[C@H](O)[C@H]2O)cc1Cc1ccc(/C=C/C(C)(C)C(=O)NC(C)(C)CO)cc1Cl

IC50 [1]: 111 nM
IC50 [2]: 84 nM
Papp [3]: 7.5 ×10⁻⁶ cm/s
Compound: Cc1cc(/C=C/C(C)(C)C(=O)NC(C)(C)CO)ccc1Cc1cc([C@@H]2O[C@H](CO)[C@@H](O)[C@H](O)[C@H]2O)c(C)cc1C

Vd [4]: 0.964 L/kg
concentration at 72 h [5]: 12.5 ng/g
clearance [6]: 62.7 mL/min/kg
concentration at 2 h [7]: 1060 ng/g
Drug uptake [8]: 1.2%
bioavailability [9]: 0.09%
concentration at 24 h [10]: 83.8 ng/g
dose excreted at 24 h [11]: 5.3%
dose excreted at 24 h [12]: 89.8%
Cmax [13]: 5.34 ng/mL
Compound: Cc1cc(/C=C/C(C)(C)C(=O)NC(C)(C)C(=O)NCC(C)(C)N)ccc1Cc1cc([C@@H]2O[C@H](CO)[C@@H](O)[C@H](O)[C@H]2O)c(O)cc1C(C)C

IC50 [1]: 21 nM
Compound: Cc1cc(O)c([C@@H]2O[C@H](CO)[C@@H](O)[C@H](O)[C@H]2O)cc1Cc1ccc(/C=C/C(C)(C)C(=O)NC(C)(C)CO)cc1

IC50 [1]: 36 nM
IC50 [2]: 34 nM
Papp [3]: 1.8 ×10⁻⁶ cm/s
Compound: COc1cc(C(C)C)c(Cc2ccc(/C=C/C(C)(C)C(=O)NC(C)(C)CO)cc2)cc1[C@@H]1O[C@H](CO)[C@@H](O)[C@H](O)[C@H]1O

half-life [16]: 2.39 h
Tmax [17]: 2.83 h
Vd [4]: 1.64 L/kg
concentration at 72 h [5]: 29.2 ng/g
clearance [6]: 67 mL/min/kg
concentration at 2 h [7]: 1090 ng/g
Drug uptake [8]: 2.7%
bioavailability [9]: 0.17%
concentration at 24 h [10]: 104 ng/g
dose excreted at 24 h [11]: 18.1%
dose excreted at 24 h [12]: 65.1%
Cmax [13]: 1.88 ng/mL
Compound: COc1cc(C(C)C)c(Cc2ccc(/C=C/C(C)(C)C(=O)NC(C)(C)C(=O)NCCN(C)C)cc2)cc1[C@@H]1O[C@H](CO)[C@@H](O)[C@H](O)[C@H]1O
Activity (Rattus norvegicus [14]): 27.5%
Emax (Rattus norvegicus [15]): 50.8%
Activity (Rattus norvegicus [18]): 50.8%
Activity (Rattus norvegicus [19]): 45.7%
Activity [20]: Non-Toxic

IC50 [1]: 34 nM
IC50 [2]: 200 nM
Compound: COc1cc(C(C)C)c(Cc2ccc(/C=C/C(C)(C)C(=O)NC(C)(C)C(=O)N3CCNCC3)cc2C)cc1[C@@H]1O[C@H](CO)[C@@H](O)[C@H](O)[C@H]1O

IC50 [1]: 74 nM
IC50 [2]: 354 nM
Compound: COc1cc(C(C)C)c(Cc2ccc(/C=C/C(C)(C)C(=O)NC(C)(C)CO)cc2C)cc1[C@@H]1O[C@H](CO)[C@@H](O)[C@H](O)[C@H]1O
